Only some compounds are listed: those with a hit (about 2.6% of all), similar ones and a draw of the others.
CHT block: inhibits the human high affinity choline transporter | Q9GZV3 | CHT-expressing cells, membrane potential dye, choline response; hits give low values | B-score at 10 µM | actives 0.86% (n = 310,000);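 active = B-score over 3 SD under the library average, and starting fluorescence ratio not unusually high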;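 note: choline stimulus applied at its EC90 after an EC20 pre-addition; B-score computed on integrated fluorescence ratio after choline addition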
Target sequence (Q9GZV3 whole entry, looked up): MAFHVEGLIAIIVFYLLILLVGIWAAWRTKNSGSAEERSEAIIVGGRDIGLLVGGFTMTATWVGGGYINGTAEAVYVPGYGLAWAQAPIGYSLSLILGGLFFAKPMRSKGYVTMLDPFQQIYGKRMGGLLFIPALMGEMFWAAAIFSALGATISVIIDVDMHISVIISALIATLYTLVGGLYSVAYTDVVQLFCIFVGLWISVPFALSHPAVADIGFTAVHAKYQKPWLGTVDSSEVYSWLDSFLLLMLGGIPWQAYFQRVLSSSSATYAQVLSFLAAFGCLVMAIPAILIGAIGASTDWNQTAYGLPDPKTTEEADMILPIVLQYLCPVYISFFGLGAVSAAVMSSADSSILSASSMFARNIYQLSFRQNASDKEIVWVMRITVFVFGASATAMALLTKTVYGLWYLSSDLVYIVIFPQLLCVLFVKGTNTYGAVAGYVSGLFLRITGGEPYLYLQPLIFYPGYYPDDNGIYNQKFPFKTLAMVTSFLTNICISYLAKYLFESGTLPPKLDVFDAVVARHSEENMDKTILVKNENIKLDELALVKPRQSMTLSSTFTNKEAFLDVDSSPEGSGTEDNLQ
PolyA inh: blocks polyadenylation in yeast reporter cells; S. cerevisiae SKY197-pL101 polyadenylation reporter, beta-gal luminescence; efflux-impaired pdr1/pdr3 knockout yeast; score 100 = 6 SD above DMSO; actives 0.02% (n = 300,000); activity score, % at 12 µM;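 active = lowest replicate activity score at least 50, where 100 means six control SD above control mean; inconclusive = lowest score under 50 but half or more replicates reach 50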;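 note: yeast exposed to compound for 9 h at 30 °C; higher score means more reporter readthrough which indicates perturbed polyadenylation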
CHT allo act: allosteric activators of human choline transporter CHT; Q9GZV3; CHT-expressing cells, membrane potential dye, choline EC20; hits give high values; LV-AA mutant CHT in HEK293 cells; B-score at 10 µM; actives 0.49% (n = 310,000);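 active = initial fluorescence not abnormally high and integrated response B-score, plate-corrected, over 3 SD above library mean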
T cruzi inh: T. cruzi replication inhibition. actives 1.4% (n = 300,000). inhibition, % (concentration not given with the values). AID 1885. T. cruzi beta-gal in NIH3T3, luminescence, 90 h;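 active = mean inhibition across valid replicates above about 55%, limit read from the data; inconclusive = mean below that limit but half or more replicates reach it; inactive = mean below it, under half of replicates reach it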;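 note: signal also drops with host cell toxicity which is not excluded here; 0% = plate median of DMSO wells and 100% = zero luminescence signal; higher percent means less beta-gal luminescence so fewer parasites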
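System: Mouse NIH/3T3 fibroblasts infected with β-gal-expressing T. cruzi Tulahuen C4 | Quantity: NIH/3T3 cells, 5,000 per well | Reagent: 5000 reporter trypomastigotes per well | Dosing: Compound pinned at 50 nL/well, DMSO | Schedule: 3 h host attachment, then at least 90 h co-culture | Detection: GalScreen luminescence, 60 min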
CHT activ conf: human CHT activation, confirmatory screen. activation, % at 10 µM. CHT-expressing cells, membrane potential dye fluorescence (FDSS); % of choline EC20–EC90 response window; HEK293 expressing CHT LV-AA mutant; choline added at its EC20. shares compounds with CHT allo act. actives 91% (n = 2,500);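 active = primary screen active, with duplicate mean activation above negative control mean plus 3 SD, cut at about 11% in these data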
HEK293 MP dye: counter-screen for CHT activators: effect in parental HEK293 cells; shares compounds with CHT allo act; membrane potential dye fluorescence (FDSS); measured after EC20 choline addition; ratio readout change at 10 µM, hits read low; actives 62% (n = 2,500); AID 623908;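 active = duplicate-averaged ratio beyond 3 SD from buffer wells, up or down, though filed actives are nearly all decreases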
Starred values were filed as active, the others as inactive; i = inactive; ? = inconclusive; · = not tested or not shown.

SMILES | CHT block | PolyA inh | CHT allo act | T cruzi inh | CHT activ conf | HEK293 MP dye
Cc1nn2cc(-c3ccc(Cl)cc3)cnc2c1Cl | i | -2 | i | -4 | · | ·
COc1ccc(C(c2nnnn2CC2CCCO2)N2CCC(C(N)=O)CC2)cc1 (stereo not given) | i | 4 | i | -10 | -1 | i
Cc1ccc(NS(=O)(=O)c2ccc(C(=O)NNC(=O)c3ccccc3O)cc2)cc1 | i | -6 | i | 2 | · | ·
Cc1c2c(n3c(nc4ccccc43)c1C#N)N(CCN(C)C)CC2 | i | -13 | 7.1* | 70* | 42* | -70*
CCOc1ccc2[nH]c(C)c(CN(C)C)c(=O)c2c1 | i | 7 | i | 6 | 53* | -25*
C#CCOCCOCCOCCNc1nc(N2CCN(C(=O)[C@H](CCCCN)n3cc([C@@H](N)C(C)CC)nn3)CC2)nc(N2CCN(C(=O)[C@H](CCCCN)n3cc([C@@H](N)CC(C)C)nn3)CC2)n1 (stereo not given in full) | i | -5 | 6.5* | -9 | 38* | -37*
CN1CCN(c2ccc(S(=O)(=O)N3CCOCC3)cc2NC(=O)COc2ccc(F)cc2Cl)CC1 | i | 14 | i | 46 | · | ·
C[C@@H]1[C@H](O)C[C@@]23COC(=O)C2=CCCC3[C@@]1(C)CCC1COC(=O)C1 (stereo not given in full) | i | · | i | · | · | ·
COc1cccc(OC)c1C(=O)Nc1cc(C)nn1-c1nc2ccccc2[nH]1 | i | -3 | i | 43 | · | ·
CC(C)C(=O)N1CCN(c2ccccc2NC(=O)c2ccc([N+](=O)[O-])o2)CC1 | i | -17 | 11* | 56* | 39* | i
CC(C)c1ccc(NC2=CC(=O)CC(C)(C)C2)cc1 | i | -22 | i | 9 | · | ·
Cc1ccn2cc(-c3cccc(NS(C)(=O)=O)c3)nc2c1 | i | 23 | 6.3* | -4 | 35* | -42*
COc1cccc(/C=N/n2cncn2)c1OCC#N | i | 8 | 6.4* | -4 | 3 | i
COc1ccc(N(C)C(=O)c2ccc(NC(=O)CCS(=O)(=O)c3cccs3)cc2)cc1 | i | 0 | i | -1 | · | ·
Clc1ccc(OCCCN2CCCCC2)c(Br)c1 | i | -4 | i | 46 | · | ·
C[n+]1ccccc1/C=C/c1c(F)cccc1F | i | -2 | i | 2 | · | ·
C/C(=N/NC(=O)c1cnccn1)c1ccncc1 | i | 3 | 6.4* | -13 | 49* | -40*
Cn1c(/C=C/c2ccccc2)nc2ccccc2c1=O | i | -12 | i | -16 | · | ·
Cc1cc2nc(C)c(=O)n(C)c2cc1C | i | 10 | i | -6 | · | ·
CC1CCN(c2ccccc2NC(=O)c2ccc(F)cc2)CC1 | i | -11 | 9.3* | 0 | 23* | i
Cc1c2c(n3c(nc4ccccc43)c1C#N)N(CCCN(C)C)CC2 | i | 1 | 7* | 63* | 44* | -66*
O=C1c2ccccc2N2C(=O)c3ccccc3C2N1Cc1ccccc1 (stereo not given) | i | 3 | i | 12 | 26* | i
O=C(O)CSc1nnc(-c2ccc(Cl)cc2Cl)n1Cc1ccccc1 | i | -11 | i | -31 | · | ·
Cc1ccc(NC(=S)Nc2cccc3cnccc23)cc1 | i | 23 | i | -13 | · | ·
O=[N+]([O-])c1cc(S(=O)(=O)N2CCCC2)ccc1NCCCN1CCOCC1 | i | -6 | i | 15 | · | ·
SMILES | CHT block | PolyA inh | CHT allo act | T cruzi inh | CHT activ conf | HEK293 MP dye
CN(C)CCNc1ncnc2ccccc12 | i | -21 | i | -7 | 18* | -53*
N=c1c2c(n(Cc3ccc(Cl)c(Cl)c3)c3c1CCC3)CCCC2 | i | -13 | 9.6* | 70* | 78* | -39*
Clc1ccc2ccc3cccnc3c2n1 | i | -9 | i | -14 | · | ·
Cc1cc(NC(=O)CSc2nc3c(c(=O)n2C)SCC3)no1 | i | -2 | i | -7 | · | ·
C[N+](C)(C)CC(=O)N1CCN(c2ccc3ccccc3n2)CC1 | i | 13 | 8.7* | -8 | 79* | -63*
CC(=O)Nc1ccc(OCCOc2ccc([N+](=O)[O-])cc2)cc1 | i | 4 | i | 6 | · | ·
Oc1ccc(-c2nccc(-c3ccc(F)cc3)n2)cc1 | i | -15 | i | 12 | · | ·
Cc1ccc(/C=C/C(=O)NCCc2cccc(Cl)c2)o1 | i | 1 | i | 1 | · | ·
CCC1=[N+](CC(=O)c2ccc(C)cc2)CCn2c(C)ccc21 | i | -12 | i | 27 | 32* | i
Cc1c(OCc2ccc(C(=O)O)o2)ccc2c3c(c(=O)oc12)CCC3 | i | 21 | i | -13 | 39* | -25*
CCCCN(Cc1ccco1)C(=O)C1CCCN(c2ncnc3c2nc2n3CCCCC2)C1 (stereo not given) | i | -4 | i | 21 | 18* | i
CCCc1nc2c(C)ccc(C)c2c(N)c1CC | i | 13 | i | 15 | 55* | -52*
c1cncc(Nc2nc(-c3cccnc3)cs2)c1 | i | 3 | 6.9* | 29 | 43* | -45*
CCCCN(C)CCNC(=O)c1nn(-c2ccc(OC)cc2)c(=O)c2c1c1ccccc1n2C | i | 2 | i | 61* | 29* | -31*
CC[N+](CC)(CC#Cc1ccccc1)CC#Cc1ccccc1 | i | 18 | 7.7* | 48 | 49* | i
CC(C)(C)C(=O)Cn1ncc(N2CCOCC2)c(Cl)c1=O | i | 1 | i | -16 | · | ·
C=CCN1C(c2ccc(Br)cc2)=CS/C1=C(/C#N)c1nnc(N2CCOCC2)n1-c1ccccc1 | i | -11 | i | 28 | · | ·
CN1CCc2c(sc(NC(=O)c3ccc(S(=O)(=O)N4CCOCC4)cc3)c2C(N)=O)C1 | i | 19 | 6.6* | 4 | 67* | -63*
Cc1cccc(NC(=S)N=Nc2c(O)[nH]c3ccccc23)c1 | i | -1 | 9.5* | 64* | 8 | i
CCn1c(SCCN2CCOCC2)nc2c1c(=O)n(C)c(=O)n2C | i | 13 | i | 7 | 49* | -38*
Cc1ccc2ccccc2[n+]1CCCS(=O)(=O)[O-] | i | -3 | i | 10 | · | ·
O=C(CC12CC3CC(CC(C3)C1)C2)N/N=C\c1ccc[nH]1 | i | 13 | i | 1 | · | ·
Cc1ccc(-c2cn(-c3ccc(OC(F)F)cc3)c3[n+]2CCCCC3)cc1 | i | -16 | i | 49 | 57* | i
COc1ccc(CN(C)CC(=O)N2CCc3ccccc3C2)cc1 | i | 1 | i | 3 | · | ·

High-throughput results as filed in PubChem BioAssay.
